Columns and labels:
[1] = tested on: VCaP; test: Antiproliferative activity against AR-positive human VCaP cells assessed as reduction in cell viability incubated for 144 hrs by cell-titer glo assay; assay type: functional, cell-based
Method in brief: (§1)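 Prostate cancer cells treated across a concentration range; viability read by CellTiter-Glo luminescence; experiments in triplicate; IC50 derived from the dose–response curves.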

[2] = molecular target: T1, Bromodomain-containing protein 4 (Homo sapiens, UniProt O60885); test: Binding affinity to human recombinant His6-tagged BRD4 bromodomain 1 (N44 to E168 residues) expressed in Escherichia coli BL21 (DE3) cells assessed as dissociation constant incubated for 1 hr by isothermal titration calorimetry
[3] = molecular target: T1, Bromodomain-containing protein 4; test: Binding affinity to human recombinant His6-tagged BRD4 bromodomain 1 (N44 to E168 residues) expressed in Escherichia coli BL21 (DE3) cells assessed as change in enthalpy incubated for 1 hr by isothermal titration calorimetry
[4] = molecular target: T1, Bromodomain-containing protein 4; test: Binding affinity to human recombinant His6-tagged BRD4 bromodomain 1 (N44 to E168 residues) expressed in Escherichia coli BL21 (DE3) cells assessed as change in entropy incubated for 1 hr by isothermal titration calorimetry
[5] = molecular target: CREB-binding protein (Homo sapiens) (UniProt Q92793); test: Binding affinity to human recombinant His6-tagged CREBBP (R1081 to G1197 residues) expressed in Escherichia coli BL21 (DE3) cells assessed as change in melting temperature at 200 uM incubated for 30 mins by SYPRO orange dye based thermal shift assay
Method in brief: (§2)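 Thermal shift assay measuring change in melting temperature of each isolated bromodomain module in the presence of compound versus without.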

[6] = molecular target: Histone-lysine N-methyltransferase ASH1L (Homo sapiens) (UniProt Q9NR48); test: Binding affinity to human recombinant His6-tagged ASH1L (E2433 to E2564 residues) expressed in Escherichia coli BL21 (DE3) cells assessed as change in melting temperature at 200 uM incubated for 30 mins by SYPRO orange dye based thermal shift assay; method in brief: as §2
[7] = molecular target: T1, Bromodomain-containing protein 4; test: Inhibition of HYSGRGK(Ac)GGK(Ac)GLGK(Ac)GGAK(Ac)RHRK(Biotin)-OH binding to recombinant human His6-tagged BRD4 bromodomain 1 (N44 to E168 residues) expressed in Escherichia coli BL21 (DE3) cells measured after 2 hrs by Alphascreen assay
[8] = molecular target: Bromodomain-containing protein 3 (Homo sapiens) (UniProt Q15059); test: Binding affinity to human recombinant His6-tagged BRD3 bromodomain 1 (P24 to E144 residues) expressed in Escherichia coli BL21 (DE3) cells assessed as change in melting temperature at 200 uM incubated for 30 mins by SYPRO orange dye based thermal shift assay; method in brief: as §2
[9] = molecular target: Histone acetyltransferase p300 (Homo sapiens) (UniProt Q09472); test: Binding affinity to human recombinant His6-tagged EP300 (A1040 to G1161 residues) expressed in Escherichia coli BL21 (DE3) cells assessed as change in melting temperature at 200 uM incubated for 30 mins by SYPRO orange dye based thermal shift assay; method in brief: as §2
[10] = tested on: LNCaP C4-2B; test: Antiproliferative activity against AR-positive human C4-2B cells assessed as reduction in cell viability incubated for 96 hrs by cell-titer glo assay; assay type: functional, cell-based; method in brief: as §1
[11] = molecular target: Bromodomain-containing protein 2 (Homo sapiens) (UniProt P25440); test: Binding affinity to human recombinant His6-tagged BRD2 bromodomain 1 (K77 to N194 residues) expressed in Escherichia coli BL21 (DE3) cells assessed as change in melting temperature at 200 uM incubated for 30 mins by SYPRO orange dye based thermal shift assay; method in brief: as §2
[12] = molecular target: Bromodomain adjacent to zinc finger domain protein 2B (Homo sapiens) (UniProt Q9UIF8); test: Binding affinity to human recombinant His6-tagged BAZ2B (S1858 to S1972 residues) expressed in Escherichia coli BL21 (DE3) cells assessed as change in melting temperature at 200 uM incubated for 30 mins by SYPRO orange dye based thermal shift assay; method in brief: as §2
Chain of Bromodomain adjacent to zinc finger domain protein 2B (Homo sapiens) (Q9UIF8 whole entry, the tested form may be a part): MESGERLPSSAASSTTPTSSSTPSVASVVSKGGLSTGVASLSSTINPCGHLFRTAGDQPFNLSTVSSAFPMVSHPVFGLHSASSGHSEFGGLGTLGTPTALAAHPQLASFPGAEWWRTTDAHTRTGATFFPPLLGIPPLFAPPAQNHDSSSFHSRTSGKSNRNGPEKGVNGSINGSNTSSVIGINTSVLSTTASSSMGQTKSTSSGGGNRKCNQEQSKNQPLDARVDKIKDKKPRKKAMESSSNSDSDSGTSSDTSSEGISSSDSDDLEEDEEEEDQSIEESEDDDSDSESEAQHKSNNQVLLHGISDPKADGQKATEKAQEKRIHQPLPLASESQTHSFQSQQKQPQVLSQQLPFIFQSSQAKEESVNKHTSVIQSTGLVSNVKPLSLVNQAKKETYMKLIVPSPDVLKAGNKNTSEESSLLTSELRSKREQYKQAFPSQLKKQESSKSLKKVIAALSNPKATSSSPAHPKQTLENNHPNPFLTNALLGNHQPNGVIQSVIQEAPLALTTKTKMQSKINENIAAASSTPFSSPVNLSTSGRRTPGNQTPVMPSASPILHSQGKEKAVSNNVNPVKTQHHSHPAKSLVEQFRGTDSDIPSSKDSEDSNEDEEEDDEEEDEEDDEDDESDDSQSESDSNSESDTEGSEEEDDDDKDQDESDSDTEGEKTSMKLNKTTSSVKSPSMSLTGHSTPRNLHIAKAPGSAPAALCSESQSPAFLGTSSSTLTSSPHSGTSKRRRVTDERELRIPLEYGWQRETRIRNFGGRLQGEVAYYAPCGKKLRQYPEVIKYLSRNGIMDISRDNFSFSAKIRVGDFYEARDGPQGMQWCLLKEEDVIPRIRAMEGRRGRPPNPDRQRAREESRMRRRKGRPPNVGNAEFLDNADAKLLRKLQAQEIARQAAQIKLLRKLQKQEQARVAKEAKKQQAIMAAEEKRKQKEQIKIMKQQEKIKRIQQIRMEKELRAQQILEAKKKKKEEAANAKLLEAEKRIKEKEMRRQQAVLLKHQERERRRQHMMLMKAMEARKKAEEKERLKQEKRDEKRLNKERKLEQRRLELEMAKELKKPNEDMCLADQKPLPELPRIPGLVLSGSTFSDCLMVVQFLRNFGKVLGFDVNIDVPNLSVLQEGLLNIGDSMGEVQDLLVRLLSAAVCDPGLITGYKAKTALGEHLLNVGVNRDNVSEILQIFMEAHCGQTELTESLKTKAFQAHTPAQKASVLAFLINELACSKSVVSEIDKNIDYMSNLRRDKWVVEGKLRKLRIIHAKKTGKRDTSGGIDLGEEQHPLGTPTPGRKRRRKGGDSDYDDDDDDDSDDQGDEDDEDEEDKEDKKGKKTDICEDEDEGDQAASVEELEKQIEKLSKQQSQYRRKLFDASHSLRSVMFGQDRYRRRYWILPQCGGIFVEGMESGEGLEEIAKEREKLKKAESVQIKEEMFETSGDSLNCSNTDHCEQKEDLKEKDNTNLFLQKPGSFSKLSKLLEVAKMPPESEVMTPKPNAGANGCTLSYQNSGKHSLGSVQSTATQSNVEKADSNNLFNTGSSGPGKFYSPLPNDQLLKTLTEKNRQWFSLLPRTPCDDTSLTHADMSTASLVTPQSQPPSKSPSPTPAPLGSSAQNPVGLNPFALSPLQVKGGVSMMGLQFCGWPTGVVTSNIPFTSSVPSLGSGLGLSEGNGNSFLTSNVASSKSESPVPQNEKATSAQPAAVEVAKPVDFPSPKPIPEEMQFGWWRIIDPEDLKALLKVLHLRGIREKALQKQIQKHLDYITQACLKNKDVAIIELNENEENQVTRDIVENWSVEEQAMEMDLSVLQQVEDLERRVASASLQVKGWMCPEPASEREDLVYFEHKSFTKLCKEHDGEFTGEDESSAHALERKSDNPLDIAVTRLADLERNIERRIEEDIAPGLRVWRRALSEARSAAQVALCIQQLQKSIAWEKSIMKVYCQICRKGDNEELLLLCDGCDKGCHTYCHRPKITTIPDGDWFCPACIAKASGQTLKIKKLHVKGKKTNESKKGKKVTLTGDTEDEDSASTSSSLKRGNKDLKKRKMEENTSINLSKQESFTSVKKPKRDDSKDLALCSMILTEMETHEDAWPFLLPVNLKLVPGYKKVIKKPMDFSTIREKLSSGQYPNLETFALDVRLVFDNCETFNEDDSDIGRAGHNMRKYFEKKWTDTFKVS

[13] = molecular target: T1, Bromodomain-containing protein 4; test: Binding affinity to human recombinant His6-tagged BRD4 bromodomain 1 (N44 to E168 residues) expressed in Escherichia coli BL21 (DE3) cells assessed as gibbs free energy change incubated for 1 hr by isothermal titration calorimetry
[14] = molecular target: Histone acetyltransferase KAT2B (Homo sapiens) (UniProt Q92831); test: Binding affinity to human recombinant His6-tagged PCAF (G715 to D831 residues) expressed in Escherichia coli BL21 (DE3) cells assessed as change in melting temperature at 200 uM incubated for 30 mins by SYPRO orange dye based thermal shift assay; method in brief: as §2
Chain of Histone acetyltransferase KAT2B (Homo sapiens) (Q92831 whole entry, looked up, the tested form may be a part): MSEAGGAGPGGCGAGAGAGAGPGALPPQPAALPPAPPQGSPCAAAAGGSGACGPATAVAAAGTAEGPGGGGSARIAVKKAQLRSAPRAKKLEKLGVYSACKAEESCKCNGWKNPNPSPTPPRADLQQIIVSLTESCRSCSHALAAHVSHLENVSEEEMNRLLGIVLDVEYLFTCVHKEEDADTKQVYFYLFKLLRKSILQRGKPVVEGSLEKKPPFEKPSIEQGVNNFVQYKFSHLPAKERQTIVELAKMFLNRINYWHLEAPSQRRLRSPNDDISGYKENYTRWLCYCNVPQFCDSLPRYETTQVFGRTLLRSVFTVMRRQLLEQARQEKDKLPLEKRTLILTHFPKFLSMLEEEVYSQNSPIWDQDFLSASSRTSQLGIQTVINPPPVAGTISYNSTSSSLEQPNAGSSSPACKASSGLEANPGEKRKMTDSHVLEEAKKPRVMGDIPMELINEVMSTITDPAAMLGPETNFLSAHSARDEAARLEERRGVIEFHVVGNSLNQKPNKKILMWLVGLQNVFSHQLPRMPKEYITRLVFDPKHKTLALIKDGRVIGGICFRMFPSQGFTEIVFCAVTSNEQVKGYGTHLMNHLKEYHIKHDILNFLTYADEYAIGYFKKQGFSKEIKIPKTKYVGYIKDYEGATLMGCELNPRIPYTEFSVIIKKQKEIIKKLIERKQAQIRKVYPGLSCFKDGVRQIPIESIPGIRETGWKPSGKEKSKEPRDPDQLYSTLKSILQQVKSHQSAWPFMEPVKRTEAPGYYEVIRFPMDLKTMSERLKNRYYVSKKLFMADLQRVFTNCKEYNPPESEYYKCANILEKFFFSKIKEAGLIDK

[15] = tested on: CWR22R; test: Antiproliferative activity against AR-positive human 22Rv1 cells assessed as reduction in cell viability incubated for 96 hrs by cell-titer glo assay; assay type: functional, cell-based; settings: 22Rv1, 96 h; method in brief: as §1
[16] = molecular target: Transcription initiation factor TFIID subunit 1 (Homo sapiens) (UniProt P21675); test: Binding affinity to human recombinant His6-tagged TAF1 bromodomain 1 (R1377 to D1503 residues) expressed in Escherichia coli BL21 (DE3) cells assessed as change in melting temperature at 200 uM incubated for 30 mins by SYPRO orange dye based thermal shift assay; method in brief: as §2
Chain of Transcription initiation factor TFIID subunit 1 (Homo sapiens) (P21675 whole entry, the tested form may be a part): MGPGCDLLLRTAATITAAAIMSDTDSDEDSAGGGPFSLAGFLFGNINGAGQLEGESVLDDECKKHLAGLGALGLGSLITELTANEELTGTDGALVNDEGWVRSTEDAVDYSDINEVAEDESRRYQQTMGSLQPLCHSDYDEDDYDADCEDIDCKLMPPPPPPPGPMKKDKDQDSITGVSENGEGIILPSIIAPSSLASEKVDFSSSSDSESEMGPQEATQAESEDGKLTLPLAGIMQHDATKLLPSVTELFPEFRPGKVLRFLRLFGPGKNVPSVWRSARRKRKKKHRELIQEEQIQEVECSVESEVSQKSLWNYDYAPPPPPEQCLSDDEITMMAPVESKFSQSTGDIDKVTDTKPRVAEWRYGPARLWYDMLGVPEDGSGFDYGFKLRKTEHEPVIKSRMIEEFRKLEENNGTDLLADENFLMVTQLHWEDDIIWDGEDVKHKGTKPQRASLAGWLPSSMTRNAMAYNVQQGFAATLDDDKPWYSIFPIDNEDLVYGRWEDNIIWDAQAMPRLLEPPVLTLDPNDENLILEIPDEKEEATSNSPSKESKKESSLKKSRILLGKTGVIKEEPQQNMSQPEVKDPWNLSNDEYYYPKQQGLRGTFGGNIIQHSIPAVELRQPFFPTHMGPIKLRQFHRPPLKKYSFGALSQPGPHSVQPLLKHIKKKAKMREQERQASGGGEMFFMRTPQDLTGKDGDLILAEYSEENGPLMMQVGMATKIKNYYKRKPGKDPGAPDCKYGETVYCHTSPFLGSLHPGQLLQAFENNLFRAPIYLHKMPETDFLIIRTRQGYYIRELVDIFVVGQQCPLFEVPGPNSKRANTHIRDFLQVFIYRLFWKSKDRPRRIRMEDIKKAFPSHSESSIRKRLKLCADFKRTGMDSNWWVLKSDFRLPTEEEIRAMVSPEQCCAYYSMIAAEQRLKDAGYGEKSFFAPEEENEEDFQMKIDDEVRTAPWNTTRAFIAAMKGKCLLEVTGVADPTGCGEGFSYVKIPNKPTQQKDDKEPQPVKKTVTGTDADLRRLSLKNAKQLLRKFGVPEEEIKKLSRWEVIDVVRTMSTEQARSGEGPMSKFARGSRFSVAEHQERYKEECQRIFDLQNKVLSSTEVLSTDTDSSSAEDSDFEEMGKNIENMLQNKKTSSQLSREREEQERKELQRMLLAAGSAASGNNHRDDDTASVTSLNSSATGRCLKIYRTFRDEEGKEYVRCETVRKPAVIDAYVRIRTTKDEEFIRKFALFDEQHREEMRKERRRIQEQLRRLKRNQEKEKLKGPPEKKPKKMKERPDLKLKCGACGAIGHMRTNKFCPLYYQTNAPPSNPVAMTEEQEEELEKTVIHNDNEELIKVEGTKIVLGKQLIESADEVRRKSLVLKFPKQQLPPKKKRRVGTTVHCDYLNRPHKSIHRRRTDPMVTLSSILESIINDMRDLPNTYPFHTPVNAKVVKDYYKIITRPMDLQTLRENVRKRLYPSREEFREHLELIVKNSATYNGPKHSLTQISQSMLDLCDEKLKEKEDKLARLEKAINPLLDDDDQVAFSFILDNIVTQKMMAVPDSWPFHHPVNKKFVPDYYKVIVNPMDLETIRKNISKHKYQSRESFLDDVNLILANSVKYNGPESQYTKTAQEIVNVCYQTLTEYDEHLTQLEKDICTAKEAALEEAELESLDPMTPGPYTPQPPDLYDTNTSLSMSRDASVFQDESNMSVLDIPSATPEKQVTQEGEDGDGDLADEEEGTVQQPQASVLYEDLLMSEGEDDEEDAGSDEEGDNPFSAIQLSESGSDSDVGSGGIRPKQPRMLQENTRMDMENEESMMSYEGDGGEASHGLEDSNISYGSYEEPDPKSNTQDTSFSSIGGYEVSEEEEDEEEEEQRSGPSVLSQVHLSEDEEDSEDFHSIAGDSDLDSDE

[17] = tested on: LNCaP; test: Antiproliferative activity against AR-positive human LNCAP cells assessed as reduction in cell viability incubated for 96 hrs by cell-titer glo assay; assay type: functional, cell-based; method in brief: as §1

Cc1noc2c(Br)cc(-c3nc4ccc(N5CCOCC5)cc4n3CC3CCCCC3)cc12
IC50 [1]: 500 nM
Kd [2]: 159 nM
deltaH [3]: -10.7 kcal/mol
TdeltaS [4]: -1.4 kcal/mol
ΔTm [5]: 0 °C
ΔTm [6]: -0.9 °C
IC50 [7]: 300 nM
ΔTm [8]: 8.9 °C
ΔTm [9]: -0.3 °C
IC50 [10]: 850 nM
ΔTm [11]: 6 °C
ΔTm [12]: -0.6 °C
deltaG [13]: -9.3 kcal/mol
ΔTm [14]: -0.6 °C
IC50 [15]: 640 nM
ΔTm [16]: -0.6 °C
IC50 [17]: 570 nM

CNc1cc2onc(C)c2cc1NS(=O)(=O)c1cc(Br)ccc1OC
IC50 [1]: 3020 nM
Kd [2]: 164 nM
deltaH [3]: -15.3 kcal/mol
TdeltaS [4]: -6 kcal/mol
ΔTm [5]: 2.1 °C
ΔTm [6]: -0.1 °C
IC50 [7]: 150 nM
ΔTm [8]: 6.5 °C
ΔTm [9]: 2.3 °C
IC50 [10]: 6430 nM
ΔTm [11]: 5.3 °C
ΔTm [12]: 0.3 °C
deltaG [13]: -9.3 kcal/mol
ΔTm [14]: 2.6 °C
IC50 [15]: 6730 nM
ΔTm [16]: -0.1 °C
IC50 [17]: 6160 nM

Cc1noc2ccc(-c3nc4ccc(N5CCOC[C@@H]5C)cc4n3CC3CCCCC3)cc12
IC50 [1]: 290 nM
Kd [2]: 81 nM
deltaH [3]: -11.9 kcal/mol
TdeltaS [4]: -2.2 kcal/mol
ΔTm [5]: 0.3 °C
ΔTm [6]: -0.5 °C
IC50 [7]: 180 nM
ΔTm [8]: 8.7 °C
ΔTm [9]: 0.3 °C
IC50 [10]: 840 nM
ΔTm [11]: 6.3 °C
ΔTm [12]: -0.6 °C
deltaG [13]: -9.7 kcal/mol
ΔTm [14]: -0.6 °C
IC50 [15]: 700 nM
ΔTm [16]: -0.9 °C
IC50 [17]: 470 nM

COc1cc2onc(C)c2cc1NS(=O)(=O)c1cc(Br)ccc1OC
IC50 [1]: 630 nM
Kd [2]: 82 nM
deltaH [3]: -12.2 kcal/mol
TdeltaS [4]: -2.5 kcal/mol
ΔTm [5]: 1.4 °C
ΔTm [6]: 0.3 °C
IC50 [7]: 130 nM
ΔTm [8]: 8.1 °C
ΔTm [9]: 2 °C
IC50 [10]: 2620 nM
ΔTm [11]: 5.3 °C
ΔTm [12]: 0 °C
deltaG [13]: -9.7 kcal/mol
ΔTm [14]: 2.7 °C
IC50 [15]: 1500 nM
ΔTm [16]: 0.1 °C
IC50 [17]: 1060 nM
